# Results from ChEMBL document CHEMBL4814057, “4-4-(Anilinomethyl)-3-[4-(trifluoromethyl)phenyl]-1H-pyrazol-1-ylbenzoic acid derivatives as potent anti-gram-positive bacterial agents” (Eur J Med Chem, 2021).
# The source made the active and inactive calls. No cut-off for these calls is given here.
# Legend:
# Staphylococcus aureus [1] = assay: Inhibition of RNA synthesis in Staphylococcus aureus ATCC 29213 at 8 times MIC measured by liquid scintillation counter; type: functional
# In short: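 Early-exponential cells in CAMHB added to drug (40x stock) in triplicate, with a no-drug control. After 30 min pre-incubation at room temperature, [3H]thymidine 3.0 µCi/tube (DNA) or [3H]uridine 0.5 µCi/tube (RNA) added for 30 min at room temperature. Stopped with cold TCA, precipitate filtered and washed, then scintillation counted.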
# Staphylococcus aureus [2] = assay: Inhibition of lipid synthesis in Staphylococcus aureus ATCC 29213 at 8 times MIC measured by liquid scintillation counter; type: functional
# In short: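 Early-exponential S. aureus ATCC 29213 in CAMHBII exposed to drug at 8x MIC in triplicate tubes. Lipids extracted with chloroform/water. Organic phase dried and counted by liquid scintillation.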
# Staphylococcus aureus [3] = assay: Antimicrobial activity against methicillin-resistant Staphylococcus aureus clinical isolate 1088888 by CLSI-based broth microdilution assay; type: functional
# Staphylococcus aureus [4] = assay: Antimicrobial activity against methicillin-sensitive Staphylococcus aureus clinical isolate 1088105 by CLSI-based broth microdilution assay; type: functional
# Staphylococcus aureus [5] = assay: Antimicrobial activity against Staphylococcus aureus ATCC 29213 assessed as inhibition of cell wall synthesis at 8 times MIC measured by liquid scintillation counter; type: functional
# In short: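 Early-exponential S. aureus ATCC 29213 resuspended in M9 minimal medium. Drug added at 8x MIC, pre-incubated 30 min at 37 °C. [14C]N-acetylglucosamine (0.4 µCi/reaction) added, 45 min at 37 °C. Stopped with 8% SDS, heated 95 °C for 30 min, spotted onto nitrocellulose filters, washed with 0.1% SDS. Counted by liquid scintillation. Triplicate.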
# Bacillus subtilis = assay: Antimicrobial activity against Bacillus subtilis ATCC 6623 assessed as bacterial growth inhibitions by CLSI protocol based microdilution method; type: functional
# In short: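 Broth microdilution starting at 50 µg/ml with 2-fold serial dilutions; run in triplicate.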
# Staphylococcus aureus [6] = assay: Antimicrobial activity against methicillin-resistant Staphylococcus aureus clinical isolate 1089106 by CLSI-based broth microdilution assay; type: functional
# Enterococcus faecium [7] = assay: Antimicrobial activity against vancomycin-resistant Enterococcus faecium clinical isolate 1088168 by CLSI-based broth microdilution assay; type: functional
# Staphylococcus aureus [8] = assay: Antibiofilm activity against Staphylococcus aureus UAMS-1 assessed as destruction catheter-associated biofilm formation measured after 48 hrs (reference value: 1.53 x 10^8); type: functional
# In short: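 Plasma-coated catheters colonised for 24 h at 37 °C with gentle shaking, starting from ~1 × 10^7 CFU of MSSA UAMS-1 in biofilm medium (TSB plus glucose and NaCl). […] Medium renewed at 24 h. Catheters (n = 3) sonicated at 48 h and plated on TSA for CFU per catheter.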
# Staphylococcus aureus [9] = assay: Antimicrobial activity against methicillin-resistant Staphylococcus aureus clinical isolate 1088610 by CLSI-based broth microdilution assay; type: functional
# Enterococcus faecium [10] = assay: Antimicrobial activity against vancomycin-resistant Enterococcus faecium clinical isolate 1088925 by CLSI-based broth microdilution assay; type: functional
# Enterococcus faecium [11] = assay: Antimicrobial activity against vancomycin-resistant Enterococcus faecium clinical isolate 1088051 by CLSI-based broth microdilution assay; type: functional
# Staphylococcus aureus [12] = assay: Antimicrobial activity against methicillin-sensitive Staphylococcus aureus clinical isolate 1088626 by CLSI-based broth microdilution assay; type: functional
# Staphylococcus aureus [13] = assay: Antimicrobial activity against antibiotic-resistant Staphylococcus aureus BM-2312 assessed as bacterial growth inhibitions by CLSI protocol based microdilution method; type: functional
# Staphylococcus aureus [14] = assay: Antibacterial activity against vancomycin-intermediate susceptible Staphylococcus aureus ATCC 25923 assessed as bacterial growth inhibition by measuring fold increase in MIC between 8 passages by broth dilution method; type: functional
# Enterococcus faecium [15] = assay: Antimicrobial activity against vancomycin-resistant Enterococcus faecium ATCC 700221 assessed as bacterial growth inhibitions by CLSI protocol based microdilution method; type: functional
# Enterococcus faecium [16] = assay: Antimicrobial activity against vancomycin-resistant Enterococcus faecium clinical isolate 1100440 by CLSI-based broth microdilution assay; type: functional
# Enterococcus faecium [17] = assay: Antimicrobial activity against vancomycin-resistant Enterococcus faecium clinical isolate 1091563 by CLSI-based broth microdilution assay; type: functional
# Staphylococcus aureus [18] = assay: Antibacterial activity against methicillin resistant Staphylococcus aureus ATCC 700699 persisters assessed as reduction in viability at 64 times MIC by colony counting method; type: functional, organism-based
# In short: (§1)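 Stationary-phase S. aureus from overnight CAMHB culture (35 °C, 200 rpm), washed thrice in PBS, diluted to ~5 × 10^8 CFU/ml. Incubated with antibiotic at 35 °C, 200 rpm. Aliquots taken at set times, washed, serially diluted in PBS, drop-plated (6 × 6) on TSA with 5% sheep blood. Colonies counted after 18–20 h at 35 °C. Triplicates.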
# Enterococcus faecium [19] = assay: Antimicrobial activity against vancomycin-resistant Enterococcus faecium clinical isolate 1088228 by CLSI-based broth microdilution assay; type: functional
# Staphylococcus aureus [20] = assay: Antimicrobial activity against methicillin-susceptible Staphylococcus aureus ATCC 25923 assessed as bacterial growth inhibitions by CLSI protocol based microdilution method; type: functional
# Enterococcus faecium [21] = assay: Antimicrobial activity against vancomycin-resistant Enterococcus faecium clinical isolate 1089544 by CLSI-based broth microdilution assay; type: functional
# Enterococcus faecium [22] = assay: Antimicrobial activity against vancomycin-resistant Enterococcus faecium clinical isolate 1091720 by CLSI-based broth microdilution assay; type: functional
# Enterococcus faecium [23] = assay: Antimicrobial activity against vancomycin-resistant Enterococcus faecium clinical isolate 1091282 by CLSI-based broth microdilution assay; type: functional
# Staphylococcus aureus [24] = assay: Antimicrobial activity against methicillin-resistant Staphylococcus aureus clinical isolate 1088064 by CLSI-based broth microdilution assay; type: functional
# Staphylococcus aureus [25] = assay: Antimicrobial activity against methicillin-sensitive Staphylococcus aureus ATCC 29213 by CLSI-based broth microdilution assay; type: functional
# Enterococcus faecium [26] = assay: Antimicrobial activity against vancomycin-resistant Enterococcus faecium clinical isolate 1094112 by CLSI-based broth microdilution assay; type: functional
# Enterococcus faecalis = assay: Antimicrobial activity against vancomycin-susceptible Enterococcus faecalis ATCC 29212 assessed as bacterial growth inhibitions by CLSI protocol based microdilution method
# Staphylococcus aureus [27] = assay: Antibacterial activity against methicillin resistant Staphylococcus aureus ATCC 700699 persisters assessed as reduction in viability at 16 times MIC by colony counting method; type: functional, organism-based; in short: as §1
# Staphylococcus aureus [28] = assay: Antimicrobial activity against methicillin-resistant Staphylococcus aureus ATCC 700699 assessed as bacterial growth inhibitions by CLSI protocol based microdilution method; type: functional
structure (smiles),measurement,setting,value
CO[C@H]1/C=C/O[C@@]2(C)Oc3c(C)c(O)c4c(O)c(c(/C=N/N5CCN(C)CC5)c(O)c4c3C2=O)NC(=O)/C(C)=C\C=C\[C@H](C)[C@H](O)[C@@H](C)[C@@H](O)[C@@H](C)[C@H](OC(C)=O)[C@@H]1C [RIFAMPIN],inhibition (INH),Staphylococcus aureus [1],76.3%
C/C=C/C/C=C/CCC(=O)[C@H]1O[C@H]1C(N)=O [CERULENIN],inhibition (INH),Staphylococcus aureus [2],71.9%
CN[C@H](CC(C)C)C(=O)N[C@H]1C(=O)N[C@@H](CC(N)=O)C(=O)N[C@H]2C(=O)N[C@H]3C(=O)N[C@H](C(=O)N[C@H](C(=O)O)c4cc(O)cc(O)c4-c4cc3ccc4O)[C@H](O)c3ccc(c(Cl)c3)Oc3cc2cc(c3O[C@@H]2O[C@H](CO)[C@@H](O)[C@H](O)[C@H]2O[C@H]2C[C@](C)(N)[C@H](O)[C@H](C)O2)Oc2ccc(cc2Cl)[C@H]1O [VANCOMYCIN],MIC,Staphylococcus aureus [3],> 64 µg/mL
same,MIC,Staphylococcus aureus [4],0.25 µg/mL
same,inhibition (INH),Staphylococcus aureus [5],87.3%
same,MIC,Bacillus subtilis,0.19 µg/mL
same,MIC,Staphylococcus aureus [6],64 µg/mL
same,MIC,Enterococcus faecium [7],> 64 µg/mL
same,Activity,Staphylococcus aureus [8],1.16 10^7CFU
same,MIC,Staphylococcus aureus [9],64 µg/mL
same,MIC,Enterococcus faecium [10],> 64 µg/mL
same,MIC,Enterococcus faecium [11],64 µg/mL
same,MIC,Staphylococcus aureus [12],0.25 µg/mL
same,MIC,Staphylococcus aureus [13],0.78 µg/mL
same,Activity,Staphylococcus aureus [14],inactive
same,MIC,Enterococcus faecium [15],> 50 µg/mL
same,MIC,Enterococcus faecium [16],> 64 µg/mL
same,MIC,Enterococcus faecium [17],64 µg/mL
same,Activity,Staphylococcus aureus [18],inactive
same,MIC,Enterococcus faecium [19],> 64 µg/mL
same,MIC,Staphylococcus aureus [20],0.78 µg/mL
same,MIC,Enterococcus faecium [21],> 64 µg/mL
same,MIC,Enterococcus faecium [22],64 µg/mL
same,MIC,Enterococcus faecium [23],> 64 µg/mL
same,MIC,Staphylococcus aureus [24],64 µg/mL
same,MIC,Staphylococcus aureus [25],0.25 µg/mL
same,MIC,Enterococcus faecium [26],> 64 µg/mL
same,MIC,Enterococcus faecalis,3.12 µg/mL
same,Activity,Staphylococcus aureus [27],inactive
same,MIC,Staphylococcus aureus [28],3.12 µg/mL
